In brackets after ≈: the same amount, converted by molar mass.
How the values were obtained:
[1] = system: Human alphaherpesvirus 1; test: Antiviral activity against thymidine kinase deficient acyclovir-resistant Herpes simplex virus 1 KOS infected in HEL cells assessed as inhibition of virus induced cytopathicity after 2 to 4 days by MTS assay; assay type: functional, organism-based; conditions: Human alphaherpesvirus 1, KOS
[2] = system: Vaccinia virus; test: Antiviral activity against Vaccinia virus infected in HEL cells assessed as inhibition of virus induced cytopathicity after 2 to 4 days by MTS assay; assay type: functional, organism-based; conditions: Orthopoxvirus vaccinia
[3] = Cytotoxicity against human HEL cells assessed as altered cell morphology; assay type: cell-based
Procedure, shortened: (§1)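 Uninfected cell cultures run alongside the antiviral assays, exposed to serial compound dilutions and incubated at 37 °C for 2–4 days. Toxicity was scored microscopically and reported as the minimum cytotoxic concentration (MCC), the lowest concentration causing a detectable change in normal cell morphology.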

[4] = system: Coxsackievirus B4; test: Antiviral activity against coxsackievirus B4 infected in human HeLa cells assessed as inhibition of virus induced cytopathicity after 2 to 4 days by MTS assay; assay type: functional, organism-based; conditions: Enterovirus B
[5] = system: Influenza B virus; test: Antiviral activity against Influenza B virus infected in MDCK cells assessed as inhibition of virus induced cytopathicity after 2 to 4 days by MTS assay; assay type: functional, organism-based
[6] = system: Felid alphaherpesvirus 1; test: Antiviral activity against Feline herpesvirus 1 infected in cat CRFK cells assessed as inhibition of virus induced cytopathicity after 2 to 4 days by MTS assay; assay type: functional, organism-based; conditions: Felid alphaherpesvirus 1, CRFK
[7] = system: Vesicular stomatitis virus; test: Antiviral activity against Vesicular stomatitis virus infected in human HeLa cells assessed as inhibition of virus induced cytopathicity by visual scoring of CPE; assay type: functional, organism-based
[8] = system: Respiratory syncytial virus; test: Antiviral activity against Respiratory syncytial virus infected in human HeLa cells assessed as inhibition of virus induced cytopathicity after 2 to 4 days by MTS assay; assay type: functional, organism-based
[9] = system: Influenza A virus; test: Antiviral activity against Influenza A H3N2 virus subtype infected in MDCK cells assessed as inhibition of virus induced cytopathicity after 2 to 4 days by MTS assay; assay type: functional, organism-based
[10] = system: Human alphaherpesvirus 2; test: Antiviral activity against Herpes simplex virus 2 G infected in HEL cells assessed as inhibition of virus induced cytopathicity after 2 to 4 days by MTS assay; assay type: functional, organism-based; conditions: Human alphaherpesvirus 2, strain G
[11] = system: Mammalian orthoreovirus 1; test: Antiviral activity against Reovirus 1 virus infected in african green monkey Vero cells assessed as inhibition of virus induced cytopathicity after 2 to 4 days by MTS assay; assay type: functional, organism-based; conditions: Mammalian orthoreovirus 1, Vero
[12] = Cytotoxicity against african green monkey Vero cells assessed as altered cell morphology; assay type: cell-based; conditions: chlorocebus sabaeus; procedure, shortened: as §1
[13] = system: Punta Toro virus; test: Antiviral activity against Punta Toro virus infected in african green monkey Vero cells assessed as inhibition of virus induced cytopathicity after 2 to 4 days by MTS assay; assay type: functional, organism-based
[14] = system: Staphylococcus aureus; test: Antimicrobial activity against Staphylococcus aureus after 24 hrs by tube dilution method; assay type: functional
[15] = system: Human respirovirus 3; test: Antiviral activity against parainfluenza-3 virus infected in african green monkey Vero cells assessed as inhibition of virus induced cytopathicity after 2 to 4 days by MTS assay; assay type: functional, organism-based; conditions: Human respirovirus 3, Vero
[16] = system: MDCK; test: Cytotoxicity against MDCK cells assessed as cell viability by MTS assay; assay type: cell-based, Canis lupus familiaris; conditions: dog, mdck
Procedure, shortened: (§2)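 Uninfected cultures were run in parallel with the antiviral assays. Viability was read by colorimetric formazan MTS assay.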

[17] = Cytotoxicity against human HeLa cells assessed as altered cell morphology; assay type: cell-based; procedure, shortened: as §1
[18] = system: Influenza B virus; test: Antiviral activity against Influenza B virus infected in MDCK cells assessed as inhibition of virus induced cytopathicity by visual scoring of CPE; assay type: functional, organism-based
[19] = Cytotoxicity against cat CRFK cells assessed as cell viability by MTS assay; assay type: cell-based, Felis catus; procedure, shortened: as §2
[20] = system: Sindbis virus; test: Antiviral activity against Sindbis virus infected in african green monkey Vero cells assessed as inhibition of virus induced cytopathicity after 2 to 4 days by MTS assay; assay type: functional, organism-based
[21] = system: Vesicular stomatitis virus; test: Antiviral activity against Vesicular stomatitis virus infected in HEL cells assessed as inhibition of virus induced cytopathicity after 2 to 4 days by MTS assay; assay type: functional, organism-based
[22] = system: Feline coronavirus; test: Antiviral activity against Feline coronavirus infected in cat CRFK cells assessed as inhibition of virus induced cytopathicity after 2 to 4 days by MTS assay; assay type: functional, organism-based; conditions: Alphacoronavirus 1, CRFK
[23] = system: Escherichia coli; test: Antimicrobial activity against Escherichia coli after 24 hrs by tube dilution method; assay type: functional
[24] = system: Human alphaherpesvirus 1; test: Antiviral activity against Herpes simplex virus 1 KOS infected in HEL cells assessed as inhibition of virus induced cytopathicity after 2 to 4 days by MTS assay; assay type: functional, organism-based; conditions: Human alphaherpesvirus 1, KOS
[25] = system: Coxsackievirus B4; test: Antiviral activity against Coxsackie virus B4 infected in african green monkey Vero cells assessed as inhibition of virus induced cytopathicity after 2 to 4 days by MTS assay; assay type: functional, organism-based; conditions: Enterovirus B
[26] = system: Respiratory syncytial virus; test: Antiviral activity against Respiratory syncytial virus infected in human HeLa cells assessed as inhibition of virus induced cytopathicity by visual scoring of CPE; assay type: functional, organism-based
[27] = system: Candida albicans; test: Antimicrobial activity against Candida albicans after 48 hrs by tube dilution method; assay type: functional
[28] = system: Aspergillus niger; test: Antimicrobial activity against Aspergillus niger after 7 days by tube dilution method; assay type: functional; conditions: 168 h
[29] = system: HeLa; test: Cytotoxicity against human HeLa cells assessed as cell viability by MTS assay; assay type: cell-based; conditions: hela; procedure, shortened: as §2
[30] = system: Influenza A virus; test: Antiviral activity against Influenza A H3N2 virus subtype infected in MDCK cells assessed as inhibition of virus induced cytopathicity by visual scoring of CPE; assay type: functional, organism-based
[31] = system: Vesicular stomatitis virus; test: Antiviral activity against Vesicular stomatitis virus infected in human HeLa cells assessed as inhibition of virus induced cytopathicity after 2 to 4 days by MTS assay; assay type: functional, organism-based
[32] = system: Coxsackievirus B4; test: Antiviral activity against coxsackievirus B4 infected in human HeLa cells assessed as inhibition of virus induced cytopathicity by visual scoring of CPE; assay type: functional, organism-based; conditions: Enterovirus B
[33] = Cytotoxicity against MDCK cells assessed as altered cell morphology; assay type: cell-based, Canis lupus familiaris; conditions: dog; procedure, shortened: as §1
[34] = system: Bacillus subtilis; test: Antimicrobial activity against Bacillus subtilis after 24 hrs by tube dilution method; assay type: functional
Procedure, shortened: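 Serial dilutions in double-strength nutrient broth (I.P.) with ciprofloxacin as reference, tube dilution, incubated 37 °C for 24 h. MIC is the lowest concentration that inhibited growth.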

Row | Compound | EC50 [1] [µg/mL] | EC50 [2] [µg/mL] | MCC [3] [µg/mL] | EC50 [4] [µg/mL] | EC50 [5] [µg/mL] | EC50 [6] [µg/mL] | EC50 [7] [µg/mL] | EC50 [8] [µg/mL] | EC50 [9] [µg/mL] | EC50 [10] [µg/mL] | EC50 [11] [µg/mL] | MCC [12] [µg/mL] | EC50 [13] [µg/mL] | MBC [14] [µg/mL] | EC50 [15] [µg/mL] | CC50 [16] [µg/mL] | MCC [17] [µg/mL] | EC50 [18] [µg/mL] | EC50 [22] [µg/mL] | EC50 [24] [µg/mL] | other results
1 | O=c1[nH]c(=O)n([C@H]2C[C@H](O)[C@@H](CO)O2)cc1/C=C/Br [BRIVUDINE] | > 250 | 112 (≈ 336 µM) | > 250 |  |  |  |  |  |  |  |  |  |  |  |  |  |  |  |  |  | 
2 | COc1ccc(C(=O)n2c(-c3ccc(S(=O)(=O)O)cc3)nc3ccccc32)cc1 | > 100 | > 100 | > 100 | > 100 | > 100 | > 100 | > 100 | > 100 | > 100 | > 100 | > 100 | > 100 | > 100 | > 50 | > 100 | > 100 | > 100 | > 100 | > 100 | > 100 | CC50 ([19]; crfk): > 100 µg/mL; EC50 [20]: > 100 µg/mL; EC50 [21]: > 100 µg/mL; MBC [23]: 3.12 µg/mL (≈ 7.64 µM); EC50 [25]: > 100 µg/mL; EC50 [26]: > 100 µg/mL; MFC [27]: > 50 µg/mL; MFC [28]: > 50 µg/mL; CC50 [29]: > 100 µg/mL; EC50 [30]: > 100 µg/mL; EC50 [31]: > 100 µg/mL; EC50 [32]: > 100 µg/mL; MCC [33]: > 100 µg/mL; MBC [34]: > 50 µg/mL
3 | O=C(c1ccccc1Cl)n1c(-c2ccc(S(=O)(=O)O)cc2)nc2ccccc21 | > 100 | > 100 | > 100 | > 100 | > 100 | > 100 | > 100 | > 100 | > 100 | > 100 | > 100 | > 100 | > 100 | 25 (≈ 60.6 µM) | > 100 | > 100 | > 100 | > 100 | > 100 | > 100 | CC50 ([19]; crfk): > 100 µg/mL; EC50 [20]: > 100 µg/mL; EC50 [21]: > 100 µg/mL; MBC [23]: 1.56 µg/mL (≈ 3.78 µM); EC50 [25]: > 100 µg/mL; EC50 [26]: > 100 µg/mL; MFC [27]: > 50 µg/mL; MFC [28]: > 50 µg/mL; CC50 [29]: > 100 µg/mL; EC50 [30]: > 100 µg/mL; EC50 [31]: > 100 µg/mL; EC50 [32]: > 100 µg/mL; MCC [33]: > 100 µg/mL; MBC [34]: > 50 µg/mL
4 | O=C(c1ccccc1)n1c(-c2ccc(S(=O)(=O)O)cc2)nc2ccccc21 | > 100 | > 100 | > 100 | > 100 | > 100 | > 100 | > 100 | > 100 | > 100 | > 100 | > 100 | > 100 | > 100 | 12.5 (≈ 33 µM) | > 100 | > 100 | > 100 | > 100 | > 100 | > 100 | CC50 ([19]; crfk): > 100 µg/mL; EC50 [20]: > 100 µg/mL; EC50 [21]: > 100 µg/mL; MBC [23]: 1.56 µg/mL (≈ 4.12 µM); EC50 [25]: > 100 µg/mL; EC50 [26]: > 100 µg/mL; MFC [27]: 50 µg/mL (≈ 132 µM); MFC [28]: > 50 µg/mL; CC50 [29]: > 100 µg/mL; EC50 [30]: > 100 µg/mL; EC50 [31]: > 100 µg/mL; EC50 [32]: > 100 µg/mL; MCC [33]: > 100 µg/mL; MBC [34]: > 50 µg/mL
5 | O=C(c1cccnc1)n1c(-c2ccc(S(=O)(=O)O)cc2)nc2ccccc21 | > 100 | > 100 | > 100 | > 100 | > 100 | > 100 | > 100 | > 100 | > 100 | > 100 | > 100 | > 100 | > 100 | 12.5 (≈ 32.9 µM) | > 100 | > 100 | > 100 | > 100 | > 100 | > 100 | CC50 ([19]; crfk): > 100 µg/mL; EC50 [20]: > 100 µg/mL; EC50 [21]: > 100 µg/mL; MBC [23]: 1.56 µg/mL (≈ 4.11 µM); EC50 [25]: > 100 µg/mL; EC50 [26]: > 100 µg/mL; MFC [27]: > 50 µg/mL; MFC [28]: > 50 µg/mL; CC50 [29]: > 100 µg/mL; EC50 [30]: > 100 µg/mL; EC50 [31]: > 100 µg/mL; EC50 [32]: > 100 µg/mL; MCC [33]: > 100 µg/mL; MBC [34]: > 50 µg/mL
6 | Nc1ccn(C[C@@H](CO)OCP(=O)(O)O)c(=O)n1.O.O [CIDOFOVIR] | > 250 | > 250 | > 250 |  |  |  |  |  |  | 0.2 |  |  |  |  |  |  |  |  |  | 0.4 | 
7 | Nc1nc2c(ncn2COC(CO)CO)c(=O)[nH]1 [GANCICLOVIR] | 58 (≈ 227 µM) |  | > 100 |  |  | > 100 |  |  |  | 0.03 (≈ 0.118 µM) |  |  |  |  |  |  |  |  | 1.7 (≈ 6.66 µM) | 0.03 (≈ 0.118 µM) | CC50 ([19]; CRFK cells, read-out: CC50): > 100 µg/mL

— ChEMBL document CHEMBL1629526, “4-[1-(Substituted aryl/alkyl carbonyl)-benzoimidazol-2-yl]-benzenesulfonic acids: synthesis, antimicrobial activity, QSAR studies, and antiviral evaluation” (Eur J Med Chem, 2010)
